ChEMBL document CHEMBL4190304, “Peroxynitrite-Scavenging Glycosides from the Stem Bark of Catalpa ovata” (J Nat Prod, 2017)

Assay: Peroxynitrite scavenging activity assessed as inhibition of DHR 123 oxidation after 5 mins in presence of SIN-1 by fluorescence assay
Type: functional
Summary of the method: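 ONOO− generated by decomposition of SIN-1 (10 μM) in buffer of 90 mM NaCl, 50 mM Na3PO4, 5 mM KCl, 100 μM DTPA, pH 7.4 (N2-purged, on ice), with DHR 123 working solution 5 μM. Fluorescence read (ex 480/em 530 nm) 5 min after treatment with and without SIN-1. Final minus background intensity gives % inhibition of oxidation; IC50, mean ± SD, three independent experiments. DL-penicillamine positive control.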

IC50 [µM]	Compound
36.4	COc1ccc(C(=O)O[C@H]2[C@@H]3C=CO[C@@H](O[C@@H]4O[C@H](CO)[C@@H](O)[C@H](O)[C@H]4O)[C@@H]3[C@@]3(CO)O[C@@H]23)cc1
0.79	COc1cc(/C=C/C(=O)OC[C@H]2O[C@@H](OC[C@@H]3c4cc(/C=C/C=O)cc(OC)c4O[C@H]3c3ccc(O)c(OC)c3)[C@H](O)[C@@H](O)[C@@H]2O)ccc1O
39.5	O=C(O[C@@H]1C[C@@](O)(CO)[C@H]2[C@H](O[C@@H]3O[C@H](CO)[C@@H](O)[C@H](O)[C@H]3O)OCC[C@H]21)c1ccc(O)cc1
8.3	C[C@]1(O)C[C@@H](OC(=O)c2ccc(O)cc2)[C@@H]2CCO[C@@H](O[C@@H]3O[C@H](CO)[C@@H](O)[C@H](O)[C@H]3O)[C@@H]21
0.81	COc1cc(/C=C/C(=O)OC[C@H]2OC(OC[C@H]3[C@@H](Cc4ccc(O)c(OC)c4)CO[C@@H]3c3ccc(O)c(OC)c3)[C@H](O)[C@@H](O)[C@@H]2O)ccc1O (some centres undefined)
2.2	COc1cc(/C=C/C(=O)O[C@H]2[C@@H]3CCO[C@@H](O[C@@H]4O[C@H](CO)[C@@H](O)[C@H](O)[C@H]4O)[C@@H]3[C@@]3(CO)O[C@@H]23)ccc1O
0.48	COc1cc(/C=C/C(=O)OC[C@H]2O[C@@H](Oc3ccc(O)cc3OC)[C@H](O)[C@@H](O)[C@@H]2O)ccc1O
58.4	O=C(O[C@H]1[C@@H]2CCO[C@@H](O[C@@H]3O[C@H](CO)[C@@H](O)[C@H](O)[C@H]3O)[C@@H]2[C@@]2(CO)O[C@@H]12)c1ccc(O)cc1
2	COc1cc(/C=C/C(=O)O[C@@H]2C[C@@](O)(CO)[C@H]3[C@H](O[C@@H]4O[C@H](CO)[C@@H](O)[C@H](O)[C@H]4O)OC=C[C@H]32)ccc1O
3.9	COc1ccc(/C=C/C(=O)O[C@@H]2C[C@@](O)(CO)[C@H]3[C@H](O[C@@H]4O[C@H](CO)[C@@H](O)[C@H](O)[C@H]4O)OC=C[C@H]32)cc1O
3.4	CC(C)(S)C(N)C(=O)O (racemic) [DL-PENICILLAMINE]
0.17	COc1cc(/C=C/C(=O)OC[C@H]2O[C@@H](Oc3ccc(CO)cc3OC)[C@H](O)[C@@H](O)[C@@H]2O)ccc1O
> 100	COc1ccc(C(=O)O[C@H]2[C@@H]3C=CO[C@@H](O[C@@H]4O[C@H](CO)[C@@H](O)[C@H](O)[C@H]4O)[C@@H]3[C@@]3(CO)O[C@@H]23)cc1OC
1.02	COc1cc(/C=C/C(=O)OC[C@H]2O[C@@H](OCCC3(O)CCC(=O)CC3)[C@H](O)[C@@H](O)[C@@H]2O)ccc1O
8.6	COc1cc(C(=O)OC[C@@]2(O)CO[C@@H](O[C@H]3[C@H](OCCc4ccc(O)cc4)O[C@H](CO)[C@@H](O)[C@@H]3O)[C@@H]2O)ccc1O
13.6	O=C(/C=C/c1ccc(O)cc1)O[C@H]1[C@@H]2C=CO[C@@H](O[C@@H]3O[C@H](CO)[C@@H](O)[C@H](O)[C@H]3O)[C@@H]2[C@@]2(CO)O[C@@H]12 [SPECIOSIDE]
1.1	COc1cc(/C=C/C(=O)OC[C@H]2O[C@@H](O[C@@H]3OC=C[C@H]4[C@H](OC(=O)/C=C/c5ccc(O)c(OC)c5)[C@@H]5O[C@]5(CO)[C@@H]34)[C@H](O)[C@@H](O)[C@@H]2O)ccc1O
0.34	COC/C=C/c1cc(OC)c2c(c1)[C@H](CO[C@@H]1O[C@H](COC(=O)/C=C/c3ccc(O)c(OC)c3)[C@@H](O)[C@H](O)[C@H]1O)[C@@H](c1ccc(O)c(OC)c1)O2
78.5	COc1ccc(/C=C/C(=O)O[C@H]2[C@@H]3C=CO[C@@H](O[C@@H]4O[C@H](CO)[C@@H](O)[C@H](O)[C@H]4O)[C@@H]3[C@@]3(CO)O[C@@H]23)cc1
7.7	COc1cc(CCO[C@@H]2O[C@H](CO)[C@@H](O)[C@H](O[C@@H]3O[C@H](C)[C@@H](O)[C@H](O)[C@H]3O)[C@H]2O)ccc1O
1.6	COc1cc(/C=C/C(=O)O[C@H]2[C@@H]3C=CO[C@@H](O[C@@H]4O[C@H](CO)[C@@H](O)[C@H](O)[C@H]4O)[C@@H]3[C@@]3(CO)O[C@@H]23)ccc1O
0.88	COc1cc(/C=C/C(=O)OC[C@]23O[C@H]2[C@@H](OC(=O)/C=C/c2ccc(O)c(OC)c2)[C@@H]2C=CO[C@@H](O[C@@H]4O[C@H](CO)[C@@H](O)[C@H](O)[C@H]4O)[C@@H]23)ccc1O
> 100	O=C(O[C@H]1[C@@H]2C=CO[C@@H](O[C@@H]3O[C@H](CO)[C@@H](O)[C@H](O)[C@H]3O)[C@@H]2[C@@]2(CO)O[C@@H]12)c1ccc(O)cc1 [CATALPOSIDE]
76.7	O=C(OC1C[C@@]2(O)COC3C[C@@H](O[C@@H]4O[C@H](CO)[C@@H](O)[C@H](O)[C@H]4O)[C@H]2[C@H]1C3)c1ccc(O)cc1 (some centres undefined)
36.2	O=C(OC[C@@]1(O)CO[C@@H](O[C@H]2[C@H](OCCc3ccc(O)cc3)O[C@H](CO)[C@@H](O)[C@@H]2O)[C@@H]1O)c1ccc(O)cc1
4.5	O=C(/C=C/c1ccc(O)cc1)OC[C@@]1(O)CO[C@@H](O[C@H]2[C@H](OCCc3ccc(O)cc3)O[C@H](CO)[C@@H](O)[C@@H]2O)[C@@H]1O
0.14	COc1cc(/C=C/C(=O)OC[C@H]2O[C@@H](OCCc3ccc(O)cc3)[C@H](O)[C@@H](O)[C@@H]2O)ccc1O
15.7	OC[C@H]1O[C@@H](OCCc2ccc(O)cc2)[C@H](O[C@@H]2OC[C@](O)(CO)[C@H]2O)[C@@H](O)[C@@H]1O

Compound	IC50 [µM]
COc1cc(C(=O)O[C@H]2[C@@H]3C=CO[C@@H](O[C@@H]4O[C@H](CO)[C@@H](O)[C@H](O)[C@H]4O)[C@@H]3[C@@]3(CO)O[C@@H]23)ccc1O [PICROSIDE II]	6
